Shown are actives, neighbours in structure and some others; about 1.4% of the full set was active somewhere.
PG9 binder: PG9 antibody binding by small molecule | inhibition, % at 6.7 µM | 360,000 tested, 0.43% active | TR-FRET gp120-PG9 antibody binding; in the data active means inhibition above about 8.5%
NR2E3 ag-1: activates human NR2E3 receptor; Q9Y5X4; inhibition of corepressor binding, % at 3.98 µM; 360,000 tested, 0.35% active; CHO-S Gal4-NCOR/VP16-NR2E3 two-hybrid, luciferase;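 active means inhibition above the mean of all tested compounds plus 3 SD, cut at about 70% in these data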;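 further: 0% = DMSO with NR2E3 transfected cells and 100% = cells lacking NR2E3 construct; higher means lower luciferase signal from less NR2E3 corepressor binding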
NR2E3 ag-2: activates human photoreceptor nuclear receptor NR2E3. Q9Y5X4. inhibition of corepressor binding, % at 4.78 µM. GST-NR2E3/biotin-RetCOR TR-FRET, 1536-well. 320,000 tested, 0.12% active;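 active means percent inhibition above the cutoff of mean plus 3 SD of all tested compounds, set per screening campaign, cut at about 20% in these data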;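 further: 0% = DMSO wells and 100% = biotin wells as full block of FRET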
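system = GST-tagged NR2E3 plus biotinylated RetCOR corepressor | input = 1.35 nM GST-NR2E3 | also added = 7 nM biotin-RetCOR | schedule = 5 h incubation at 4 °C | measured by = TR-FRET with europium anti-GST and streptavidin-D2, 340 nm excitation | read-out = percent loss of FRET ratio relative to control wells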
NR1D1 modulator: modulators of human Rev-erb alpha DNA binding | activity, % at 10 µM | Rev-erbα–FITC-DNA binding, fluorescence polarization, 90 min | AID 1259318 | P20393 | 370,000 tested, 0.79% active;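 active means activity above about 14%, limit read from the data; passing the limit was not always enough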;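 further: 0% = DMSO wells with 35 nM protein and 100% = DMSO wells with 750 nM protein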
Target sequence (P20393 whole entry, looked up): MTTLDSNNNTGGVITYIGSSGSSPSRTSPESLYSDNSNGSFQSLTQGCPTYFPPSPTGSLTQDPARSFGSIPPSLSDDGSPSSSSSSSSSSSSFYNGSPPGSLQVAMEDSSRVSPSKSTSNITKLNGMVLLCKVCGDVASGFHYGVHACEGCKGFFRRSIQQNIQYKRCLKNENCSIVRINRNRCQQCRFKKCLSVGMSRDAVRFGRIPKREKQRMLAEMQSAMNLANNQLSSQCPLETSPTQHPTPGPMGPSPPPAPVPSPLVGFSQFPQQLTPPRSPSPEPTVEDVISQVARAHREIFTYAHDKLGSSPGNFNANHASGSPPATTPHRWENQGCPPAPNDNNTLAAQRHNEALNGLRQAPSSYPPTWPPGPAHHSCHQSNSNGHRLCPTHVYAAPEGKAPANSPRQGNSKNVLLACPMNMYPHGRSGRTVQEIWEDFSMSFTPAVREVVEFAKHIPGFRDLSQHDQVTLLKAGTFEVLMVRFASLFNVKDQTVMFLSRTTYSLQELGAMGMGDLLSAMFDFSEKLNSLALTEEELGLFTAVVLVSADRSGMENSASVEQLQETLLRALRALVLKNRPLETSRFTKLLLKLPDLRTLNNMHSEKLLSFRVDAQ
NR2E3 ag conf: confirmation of human NR2E3 agonists | 2,300 tested, 51% active | CHO-S mammalian two-hybrid NR2E3-NCOR, luciferase luminescence | inhibition, % at 3.98 µM | shares compounds with NR2E3 ag-1 | AID 624378;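 active means average inhibition above a cutoff equal to the mean inhibition of all tested compounds plus one SD, cut at about 70% in these data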;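 further: 0% = DMSO in NR2E3 cells and 100% = DMSO in cells lacking NR2E3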
VP16 counter: GAL4-VP16 reporter inhibition in NR2E3 agonist counterscreen; shares compounds with NR2E3 ag-1; CHO-S GAL4-VP16 luciferase reporter, luminescence; inhibition, % at 3.98 µM; 2,300 tested, 29% active; AID 624379;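 active means mean inhibition above a cutoff equal to the average over all tested compounds plus one standard deviation, cut at about 70% in these data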;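 further: luciferase from a UAS reporter driven by GAL4-VP16 transactivation; 0% = DMSO with VP16-transfected cells and 100% = DMSO with cells lacking VP16; higher means less reporter light so more repression of VP16 activity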
* = called active by the depositor; . = not tested or not shown.

SMILES	PG9 binder	NR2E3 ag-1	NR2E3 ag-2	NR1D1 modulator	NR2E3 ag conf	VP16 counter
COc1cnc(-c2ccccn2)nc1Sc1ccccc1	-1.2	94.3*	5.5	-6.3	34.9	0.6
Cc1ccccc1Oc1cc(-n2ncc(Cl)c(Cl)c2=O)ncn1	-0.1	49.4	-16.3	-1.5	63.3	-18.0
CC(C)NC(=S)N/N=C1\CCCCC1C1CCCCC1 (stereo not drawn)	-0.7	67.1	0.8	9.3	-15.8	-0.1
CC(C)(C)c1cccc(Cn2nnc3ccccc32)c1O	-2.4	62.1	0.7	3.1	55.0	66.0
CC1(Cc2ccc(OC(F)(F)F)cc2)C(=O)Nc2ccc(OC(F)(F)F)cc21 (stereo not drawn)	-0.1	3.9	.	8.9	.	.
COc1ccc2oc(C(=O)NCc3cc(OC)c(OC)cc3OC)c(C)c2c1	-2.0	74.7*	2.9	4.3	43.5	52.8
CN1CC(=O)N2[C@@H](C[C@]3(c4c[nH]c5ccccc45)c4ccccc4N(S(=O)(=O)c4ccccc4)[C@H]23)C1=O	.	.	.	0.9	.	.
CC(C)C1Nc2c(O)cc(Cl)c([N+](=O)[O-])c2C2C=CCC21 (stereo not drawn)	-3.7	98.6*	.	0.8	100.4*	91.2*
CN(C)c1ccc(-c2[nH][nH]c(=O)c2NC(=O)c2ccc3ccccc3n2)cc1	-5.7	-37.7	.	-1.7	.	.
CN(C(=O)c1cccc(NC(=O)Cc2ccc(NC(=O)C3CCN(C(=O)c4ccccc4)CC3)cc2)c1)C1CCCCC1	-1.1	-10.2	.	0.9	.	.
COC(=O)c1cc(-c2cc(Cl)ccc2OC)c(=O)n2c1CCC2	.	.	.	3.4	.	.
O=C(Nc1cccc(C(F)(F)F)c1)C1CCN(S(=O)(=O)c2ccc(N3CCCC3=O)cc2)CC1	-1.5	84.7*	4.7	-3.8	90.3*	67.6
CCOC(=O)c1cnc2c3c(noc13)CCC2	-1.4	.	.	-3.6	.	.
CCn1c(COc2ccc(C)cc2)nnc1SCC(=O)Nc1ccc(C(=O)OC)cc1	.	.	.	-5.0	.	.
C=C(C)CN1C(=O)C(C)SC1=NN=C1SCC(=O)N1C (stereo not drawn)	-0.7	14.6	.	-9.9	.	.
CCc1c(C)nc2ncnn2c1NCCc1ccc(OC)cc1	-1.5	84.2*	-0.7	1.2	89.2*	65.6
CCCCCCCCNc1ncnc2[nH]ncc12	-1.7	73.1*	.	0.8	84.1*	72.7*
Cc1cc(OC(C)C(=O)NCc2ccccn2)c2c(C)cc(=O)oc2c1 (stereo not drawn)	0.0	19.8	0.8	1.9	.	.
CCOC(=O)C1CCN(C(c2cc3c(C)ccc(C)c3[nH]c2=O)c2nnnn2C2CCCCC2)CC1 (stereo not drawn)	-0.1	-19.2	5.4	3.5	.	.
COc1ccc(Sc2nc(-c3ccccn3)ncc2OC)cc1	-0.9	91.6*	0.1	-6.1	42.3	9.3
COc1cccc(NC(=O)C2CCN(S(=O)(=O)c3ccc4c(c3)CC(C)N4C(C)=O)CC2)c1 (stereo not drawn)	-2.1	-4.8	-2.8	10.9	.	.
NNc1nc2c(F)cccc2s1	-8.2	-49.3	-5.9	5.7	.	.
COC(=O)[C@]12C[C@H](CC(=O)NCCCCc3ccccc3)C(=O)N(CCC3=CCCCC3)C1=C[C@H](C(C)C)O[C@@H]2C1CC1	.	.	.	3.8	.	.
O=C(CCc1ccccc1)N[C@H]1[C@@H](OC(=O)c2ccco2)CCC[C@]12C(=O)N(Cc1ccccc1)c1ccccc12	.	.	.	-3.6	.	.
O=C(c1cccs1)N1CCN(c2nc3ccccc3s2)CC1	0.0	-46.6	-0.8	4.8	.	.
SMILES	PG9 binder	NR2E3 ag-1	NR2E3 ag-2	NR1D1 modulator	NR2E3 ag conf	VP16 counter
CCc1ccc(S(=O)(=O)Nc2cc3c(cc2C)n(C)c(=O)n3C)cc1	2.0	97.8*	1.3	-1.3	83.4*	69.3
COc1ccc(OC)c(NC(=O)c2nnn(Cc3ccccc3C)c2N)c1	-0.1	69.0	0.7	7.3	80.2*	23.5
COc1ccc(NC2c3ccccc3C(=O)N2Cc2ccccc2Cl)cc1OC (stereo not drawn)	-2.1	69.2	-0.8	0.0	71.2*	-7.8
CN1OC[C@@H]2CN[C@H](c3ccc(-c4cc5ccccc5o4)cc3)C[C@@H]21	.	91.5*	.	.	78.5*	68.0
CCOc1ccc(CN(C)Cc2cc(=O)oc3c(C)c(C)ccc23)cc1OC	0.0	86.2*	.	-2.2	88.2*	80.6*
CCCNC(=O)c1ccc2snnc2c1	1.0	1.8	0.6	-1.5	.	.
CCc1cccc(C)c1NC(=O)CSc1nc(-c2ccccc2F)nc2nc[nH]c12	1.6	-6.8	-14.4	2.2	.	.
Cc1cccc(NC(=O)/C(=C\c2cccs2)NC(=O)c2ccccc2)c1	.	56.4	-0.2	.	5.9	-9.6
Cc1ccc(S(=O)(=O)N2CCC(C(=O)NCc3cccs3)CC2)cc1	.	.	.	-3.1	.	.
O=C(OCCOc1ccc(Cl)cc1)c1cc(S(=O)(=O)N2CCCCC2)ccc1N1CCOCC1	0.7	50.7	.	1.4	72.5*	51.4
COc1ccc(-c2coc3c(C(=O)NCC4CCOCC4)cccc23)c(C)c1	0.0	70.9*	.	5.1	59.9	50.9
N#Cc1c(NC(=O)CSc2nc(N)cc(=O)[nH]2)sc2c1CCCCCC2	-2.2	69.5	-0.3	2.0	35.5	45.0
CCn1c(SCc2nc3ccccc3c(=O)[nH]2)nc2ccccc2c1=O	-0.9	2.7	-2.4	1.7	.	.
N#Cc1c(-c2ccc(Cl)cc2)cc(-c2ccccc2)nc1SCC(=O)O	0.5	18.2	5.6	-1.4	.	.
CN(C)c1ccc(NC(=S)OC2CCC23CCC(c2ccccc2)CC3)cc1 (stereo not drawn)	.	.	.	-1.4	.	.
CC(=O)N1c2ccc(S(=O)(=O)N3CCC(C(=O)Nc4cccc(C(F)(F)F)c4)CC3)cc2CC1C (stereo not drawn)	1.7	58.5	-1.3	3.2	61.3	43.9
COc1ccc(-n2c(SCC(=O)Nc3cc(C)c(NC(=O)c4ccccc4)cc3OC)nnc2-c2ccco2)cc1	.	.	.	3.7	.	.
Clc1ccc([C@H]2OC[C@@]3(CNCCN4CCOCC4)CS[C@H](c4ccc(Cl)cc4)N23)cc1	.	.	.	-1.9	.	.
O=C(Cn1cnc2ccccc21)Nc1ccc2c(c1)OCCCO2	-2.1	49.8	1.2	0.3	38.7	30.5
CCOC(=O)Cc1c(C)nc2c(-c3cccc(Br)c3)c[nH]n2c1=O	-1.1	64.3	-1.6	-3.2	47.0	38.4
COc1cnc(-c2ccccn2)nc1Sc1ccc(F)cc1	-1.8	66.8	2.4	-1.1	28.8	-7.9
CC(=O)N1CCN(c2ccc(Oc3ccc([N+](=O)[O-])c(C(F)(F)F)c3)cc2)CC1	.	99.6*	1.9	.	96.3*	80.5*
O=c1c2c(nc3c(-c4ccc(Cl)cc4)c[nH]n13)CCC2	0.3	77.4*	-5.8	0.7	66.0	49.6
CC(=NNC(=S)Nc1cccc(Cl)c1)c1ccccn1	0.3	95.4*	.	2.4	-64.6	-14.8
CCOC(=O)[C@]12CCCCC/C=C\1N(CCc1ccc(Cl)cc1)C(=O)[C@H]2CC(=O)N1CCC(c2ccccc2)CC1	.	.	.	3.2	.	.
CN(c1ccc(F)cc1)S(=O)(=O)c1ccc(Cl)c(C(=O)Nc2ccncc2)c1	0.8	86.7*	4.6	6.7	53.5	60.3
CCCN1CCCCC(NC(=O)c2ccc(C)cc2C)C1=O (stereo not drawn)	-0.3	.	.	1.2	.	.
CCn1c(=NC(=O)CCS(=O)(=O)c2ccccc2)sc2cccc(OC)c21	-1.2	-5.6	0.7	5.0	.	.
Cc1cn([C@@H](CCCCNC(=O)OC(C)(C)C)C(=O)NCCCCCCCCCCC(=O)N2CCN(C(=O)OC(C)(C)C)CC2)nn1	.	56.4	3.4	.	74.1*	63.6
